Compounds with a hit are over-represented: about 6.9% of the library has one in this group of screens.
PostGolgi ctrl = growth of the yeast control strain, post-Golgi counter-screen | 5% of 98,000 active | inhibition, % at 10 µM | efflux-deficient yeast background strain, growth absorbance A615, 16 h
PTK2B oligo ant = antagonists of human Pyk2 oligomerization | Q14289 | Q293 cells, Pyk2 FERM NanoBiT luminescence; active compounds read low | z-score (the deposit names both 25 µM and 10 µM) | 0.83% of 99,000 active;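 active means Z-score of -3 or lower, scaled per plate to the spread of control and sample wells; inactive means z-score above -3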;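 further: negative z-score means lost luminescence so less FERM oligomerization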
PostGolgi yeast = growth inhibition of a yeast mutant, post-Golgi transport screen. post-Golgi transport phenotypic cell assay. inhibition, % at 10 µM. 0.9% of 98,000 active. AID 739;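 further: yeast cells grown in 1536-well plates; yeast grown about 18 h at 30C before absorbance read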
FAK inh = inhibitors of human focal adhesion kinase; biochemical FAK kinase activity assay; Q05397; inhibition, %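 (tested at 7 µM)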; 0.84% of 97,000 active; in the data active means inhibition above about 19%;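 further: 0% = DMSO and 100% = reference compound high control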
Ecoli tolC = E. coli tolC mutant growth inhibition. AID 573. 2.2% of 65,000 active. E. coli BW25113 tolC mutant growth, OD615. growth inhibition, % at 10 µM (by protocol);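 active means growth inhibition at or above a cutoff equal to the mean over every tested compound plus 3 SD, cut at about 60% in these data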;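 further: growth measured after 20 h incubation at 37 °C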
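Test system: E. coli BW25113 ΔtolC::kan bacteria | Medium: Kanamycin-containing LB broth (50 µg/mL) | Dosing: One dose of 10 µM final | Times: 20 h incubation with compound, 37 °C | Detection: Optical density read at 615 nm | Read-out basis: Percent growth inhibition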
Candida biofilm = kills Candida albicans biofilms; C. albicans biofilm + clotrimazole, Alamar Blue; inhibition, % at 6 µM; 0.14% of 85,000 active;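 active means inhibition above 20%; inactive means inhibition below 20%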;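 further: preformed 24 hr biofilms exposed to compound for 48 hr; 0% = biofilm without compound and 100% = blank killed by clotrimazole plus chlorhexidine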
An asterisk follows results filed as active; nt = no result given. Unless noted, no stated cut-off is given here; in the data, active means inhibition above about 30%; inactive means the rest.

SMILES	PostGolgi ctrl	PTK2B oligo ant	PostGolgi yeast	FAK inh	Ecoli tolC	Candida biofilm
CCn1cc(C(=O)NCc2ccc3c(c2)OCO3)c(=O)c2cc(F)c(N3CCN(C)CC3)cc21	7	-1	9	-4	100*	1
O=C(C1CCCCC1)N1CCC(c2nc3c(nnn3Cc3c(F)cccc3Cl)c(=O)[nH]2)CC1	nt	0.68	nt	0	89*	6
O=Cc1cc2ccccc2nc1SCc1ccc(Cl)cc1	23	-1.6	68*	1	nt	nt
O=C(c1ccccc1)N1CC(COc2ccccc2)OC(c2ccco2)O1 (stereo unspecified)	9	0.17	0	0	13	6
CC1(C)CC(=O)C2=C(C1)N(c1ccccc1)C(=O)CC2c1ccsc1 (stereo unspecified)	9	nt	-3	0	nt	9
COc1ccccc1NC(=S)NNC(=O)c1nn(C)cc1Cl	6	0.8	0	-6	nt	nt
O=C(NC1CCN(C(=O)Nc2cccc(F)c2)CC1)C1CCCCC1	2	-0.25	10	2	-14	-3
CCN1c2ccccc2-c2nc3ccccc3n2C1c1ccncc1 (stereo unspecified)	10	-0.96	-14	0	-5	-4
CCOC(=O)C1CCN(C(c2cc3ccc(C)c(C)c3[nH]c2=O)c2nnnn2C2CCCCC2)CC1 (stereo unspecified)	4	-0.12	13	6	57	-2
Cc1ccccc1OCC(O)Cn1c(NCc2ccccc2)nc2c1c(=O)[nH]c(=O)n2C (stereo unspecified)	2	0.28	-3	-1	nt	8
COc1ccccc1Cn1c(=O)c2ccccc2n2c(Sc3ncnc4sccc34)nnc12	42*	-2.1	11	-7	21	9
COc1ccc(S(=O)(=O)N2CCN(Cc3ccc(Cl)cc3)CC2)cc1	23	-0.53	3	-2	18	6
O=C(NC1=NCCS1)c1nc(-c2ccccc2)n(-c2ccccc2)n1	6	-0.43	-1	-2	0	nt
C=CCn1c(NC(=O)c2ccccc2)c(C#N)c2nc3ccccc3nc21	nt	nt	nt	nt	89*	8
Cc1ccn2c(C(=O)CSc3ccc(Cl)cc3Cl)c(C)nc2c1	2	1.4	-1	3	nt	nt
O=C(COc1ccccc1Br)NCc1ccccn1	32*	0.07	-6	-1	nt	1
Cn1cccc1Cc1nnc(SCC(=O)Nc2ccc(Cl)cc2)n1-c1ccc(F)cc1	19	nt	5	nt	71*	8
O=C(Nc1cccc(F)c1)N1CC=C(c2ccc(Cl)cc2)CC1	41*	-0.24	22	0	nt	3
CCOC(=O)/C(=C\c1cccnc1)C(=O)c1cc(C(C)=O)c(Nc2ccccc2)s1	90*	-2.1	111*	-6	nt	-1
COc1ccc(C(=O)c2ccc(OC)c(OC)c2)cc1	10	0.92	-1	-2	nt	-2
CCOC(=O)c1[nH]c(=O)[nH]c1CSc1nc(C)cc(C)n1	-11	0.7	-5	-1	0	6
Cc1ccc(-c2cc3nc(C)cc(NCc4ccco4)n3n2)cc1	33*	0.11	8	8	48	5
COc1cccc(NC(=O)C2CC(=O)OC23CCOC(C)(C)C3)c1 (stereo unspecified)	8	-0.01	3	nt	-18	9
COCC(C)n1c(C)cc(C(=O)COC(=O)c2nc3nc(C)cc(C)n3n2)c1C (stereo unspecified)	33*	-0.64	8	4	-24	0
O=C(OCCN1CCN(c2ncc(C(F)(F)F)cc2Cl)CC1)c1ccc(Cl)cc1	31*	0.66	16	4	nt	nt
SMILES	PostGolgi ctrl	PTK2B oligo ant	PostGolgi yeast	FAK inh	Ecoli tolC	Candida biofilm
O=C(Nc1ccccc1)OCC1CCCN2CCCCC12 (stereo unspecified)	5	1.8	7	0	-8	7
Cc1nn(-c2nc3ccccc3[nH]2)c(N)c1-c1ccccc1	nt	-2.2	nt	5	76*	7
Cc1c(NC(=O)N2CCCCCC2)c(=O)n(-c2ccccc2)n1C	5	-0.2	-4	-2	-14	5
COc1ccc(S(=O)(=O)NCCOc2ccccc2)cc1OC	33*	-0.32	-7	0	-3	4
CCOc1cccc(SCc2noc(C(=O)NCCOC)c2C(=O)O)c1	33*	nt	0	-1	nt	nt
O=C(O)c1ccc(COc2ccc(/C=N/NC(=O)c3cccs3)cc2)cc1	10	0.52	-1	-3	nt	nt
Cc1nc(P(=O)(c2ccccc2)c2ccccc2)c(N2CCOCC2)o1	1	0.01	2	-1	-9	-3
CCc1ccc2c(CN3CCN(S(=O)(=O)c4ccc5c(c4)OCCO5)CC3)cc(=O)oc2c1	33*	-1.3	5	-5	12	nt
NC(=O)c1ccc(NC(=O)c2ccc(CN3CCOCC3)cc2)cc1	10	0.27	-3	-1	nt	4
Cn1c(=O)c2c(SCC(=O)NCC3CCCO3)nc(-c3cccs3)nc2n(C)c1=O (stereo unspecified)	nt	nt	nt	nt	17	0
Fc1ccc(N2CCN(C(c3cccs3)c3nnnn3CCc3ccccc3)CC2)cc1 (stereo unspecified)	37*	-2.1	12	2	20	-1
Cc1ccc(C(O)P(=O)(OC2CCCCC2)OC2CCCCC2)cc1 (stereo unspecified)	40*	0.63	22	-1	nt	8
O=C(NCCCN1CCC(Cc2ccccc2)CC1)C1CCN(S(=O)(=O)N2CCOCC2)CC1	6	0.57	-1	-2	-6	9
O=C(NCc1ccc2c(c1)OCO2)c1cccc(S(=O)(=O)N2CCCCC2)c1	31*	0.59	7	-1	20	7
CCCCCn1c(=NC(=O)c2ccco2)c(C(=O)OCC)cc2c(=O)n3ccccc3nc21	33*	-1.3	-4	3	8	8
COc1ccc2nc(SCC(=O)N3CCCCCC3)c(C#N)cc2c1	32*	-1.8	-13	4	26	-1
Cc1nnc(SCC(=O)N2CCN(S(=O)(=O)c3ccc(Cl)cc3)CC2)n(N)c1=O	7	0.2	-6	7	-1	6
O=C(c1ccccc1)c1ccccc1N/C=C/c1nnnn1-c1ccccc1	35*	-1.2	-1	-2	nt	nt
Oc1ccc(/C=N/Nc2cc(N3CCCC3)nc(N3CCCC3)n2)cc1	31*	-1.1	17	-1	nt	nt
CCCOc1ccccc1C1NC(=O)NC(C)=C1C(=O)OCc1ccccc1 (stereo unspecified)	nt	-2.5	nt	1	nt	-1
COC(=O)CC1Oc2ccc(C)cc2NC1=O (stereo unspecified)	4	nt	2	-2	-5	7
CC1CCc2ccc(F)cc2N1S(=O)(=O)c1cccs1 (stereo unspecified)	6	-0.63	-3	-3	47	4
COc1ccccc1-c1noc(CCC(=O)Nc2cccc(C(F)(F)F)c2)n1	12	-1.7	-2	nt	65*	1
COc1cc2c(cc1OC)C(c1ccc3c(c1)OCO3)C1=C(CC(C)(C)CC1=O)N2 (stereo unspecified)	21	-0.82	3	2	10	10
O=Cc1cc2ccccc2nc1SCc1ccc(Cl)c(Cl)c1	38*	-1.5	-5	2	nt	nt
Cc1ccc(C)c2c1[nH]c1ccccc12	14	0.36	3	2	nt	4
c1ccc(-c2ccc(C3=Nn4c(Cn5nnc6ccccc65)nnc4SC3)cc2)cc1	36*	-2.7	4	2	nt	nt
CCc1ccc(NCc2nc3ccccc3c(=O)[nH]2)cc1	14	-1.4	14	6	nt	nt
CCOc1ccc(CNC(=S)N/N=C\c2ccc([N+](=O)[O-])cc2)cc1	40*	0.14	2	1	nt	nt
